T cruzi repl: T. cruzi replication inhibition | 300,000 tested, 1.4% active | AID 1885 | inhibition, % (test concentration not listed) | T. cruzi beta-gal in NIH3T3, luminescence, 90 h;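 active = mean inhibition across valid replicates above about 55%, limit read from the data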;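 note: signal also drops with host cell toxicity which is not excluded here; 0% = plate median of DMSO wells and 100% = zero luminescence signal; higher percent means less beta-gal luminescence so fewer parasites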
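Incubation – ≥90 h infection period, 3 h prior cell attachment · System – NIH/3T3 fibroblasts plus reporter T. cruzi · Doses – compound pinned at 50 nL/well, DMSO · Read-out basis – percent inhibition of parasite-derived β-gal signal · Signal – luminescent β-galactosidase signal after 60 min lysis · Also added – 5000 T. cruzi trypomastigotes/well · Medium – Low-serum DMEM with 2% FBS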
NR3A LBD binder: modulators (binders) of human NR3A ligand-binding domain; NR3A LBD differential scanning fluorimetry, Tm shift; 0% = protein alone, 100% = glycine-bound protein; Tm shift relative to glycine control, % at 25 µM; 340,000 tested, 2.5% active;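 active = melting temperature shift of at least 10% of the positive control shift, at one fixed dose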
CHOP inh: inhibitors of CHOP induction in ER stress response. CHO-K1 CHOP-promoter luciferase, tunicamycin-induced, 15-18 h. inhibition, % at 10 µM. 220,000 tested, 3.8% active. AID 2732;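 active = compounds that reduced the stress-induced luciferase reporter signal by more than about 70% of percent inhibition, limit read from the data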;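 note: 0% = tunicamycin plus vehicle and 100% = wells without tunicamycin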
PREPL inh: inhibitors of human prolyl oligopeptidase-like enzyme PREPL; Q4J6C6; recombinant PREPL, fluorescence polarization activity-based probe; inhibition, % at 5.96 µM; 320,000 tested, 0.68% active; in the data active = inhibition above about 43%;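 note: 0% = enzyme with DMSO and 100% = wells lacking enzyme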
Target sequence (Q4J6C6 whole entry, looked up): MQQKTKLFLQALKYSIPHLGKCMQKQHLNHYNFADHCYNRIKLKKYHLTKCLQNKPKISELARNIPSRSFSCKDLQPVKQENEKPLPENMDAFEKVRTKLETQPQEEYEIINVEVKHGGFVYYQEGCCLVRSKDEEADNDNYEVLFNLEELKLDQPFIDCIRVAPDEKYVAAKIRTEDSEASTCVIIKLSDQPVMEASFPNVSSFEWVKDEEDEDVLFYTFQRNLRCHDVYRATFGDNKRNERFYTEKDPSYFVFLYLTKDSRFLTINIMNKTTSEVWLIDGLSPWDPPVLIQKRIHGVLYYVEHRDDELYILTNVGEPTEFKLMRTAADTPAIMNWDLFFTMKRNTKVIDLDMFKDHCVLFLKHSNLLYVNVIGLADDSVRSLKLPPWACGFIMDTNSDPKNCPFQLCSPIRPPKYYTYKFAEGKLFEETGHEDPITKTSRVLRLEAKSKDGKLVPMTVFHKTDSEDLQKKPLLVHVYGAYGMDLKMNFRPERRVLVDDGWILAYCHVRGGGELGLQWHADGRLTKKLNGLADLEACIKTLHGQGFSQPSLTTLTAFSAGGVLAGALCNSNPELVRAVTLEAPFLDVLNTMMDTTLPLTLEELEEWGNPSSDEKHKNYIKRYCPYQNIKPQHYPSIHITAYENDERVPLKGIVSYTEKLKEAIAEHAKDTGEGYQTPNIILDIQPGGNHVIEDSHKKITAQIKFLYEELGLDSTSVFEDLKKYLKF
Beta cell apopt: blocks beta cell apoptosis; 300,000 tested, 0.8% active; protection from apoptosis, % (test concentration not listed); INS-1E cytokine-induced death, ATP luminescence, 48 h; percent of positive-control rescue, neutral wells zero; AID 435005;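 active = Every replicate reaches about 75%, or at least half do and their mean reaches it too, limit read from the data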;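 note: 0% = cytokine-treated negative control wells and 100% = positive control rescue; higher means more ATP so stronger rescue from cytokine killing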
CSC inhib: blocks cancer stem cells; cancer stem cell-like cells viability, luminescence; 300,000 tested, 1.1% active; inhibition, % at 7.5 µM; in the data active = inhibition above about 75%; tested in HMLE shEcad cells
* = called active by the depositor; nt = no result shown. In the library only some 6.7% were active in any assay of this set; here they are far more common.

SMILES	T cruzi repl	NR3A LBD binder	CHOP inh	PREPL inh	Beta cell apopt	CSC inhib
O=C(CC1OC(=O)c2ccccc21)Nc1cccc(S(=O)(=O)N2CCCCCC2)c1 (centres undefined)	13	-10	nt	6	5	-1
CSc1nsc2nc(=O)c(/C=C3\C=Nc4ccccc43)c(N)n12	0	22*	1	14	-6	30
Cn1c(NCc2ccccc2)nc2c1c(=O)n(Cc1ccc(Br)cc1)c(=O)n2C	-2	5	72*	6	14	2
O=[N+]([O-])c1nn(-c2ccc3c(c2)OCCO3)n(O)c1=NC1CCCCCC1	59*	-1	77*	3	27	nt
Cc1ccc(/C=N/NC(=O)c2cc(C)oc2C)o1	-5	-1	1	7	-8	nt
O=C(Nc1cccc(F)c1)c1ccc(-c2ccccc2Cl)o1	-13	3	-7	10	2	3
CCCOc1ccc(C(=O)CCC(=O)OCC(=O)N2CCN(S(=O)(=O)c3ccc(C)cc3C)CC2)cc1	nt	-3	nt	nt	nt	nt
CCCn1c(=S)[nH]c2cc(C(=O)N3CCN(c4ccccc4OC)CC3)ccc2c1=O	-7	-2	25	-1	-7	-7
O=C(NC1C2CC3CC(C2)CC1C3)c1ccc(Br)o1 (centres undefined)	3	1	nt	-2	-2	10
CN(C)C(=O)c1ccc(NC(=O)COC(=O)C2CCN(S(=O)(=O)c3ccc4c(c3)OCCO4)CC2)cc1	-4	1	nt	-2	-7	nt
Cc1ccc(NC(=O)c2ccc(NCc3ccco3)c([N+](=O)[O-])c2)cc1Cl	10	15*	10	2	14	-22
O=C(NC(=S)NCCc1ccccc1)C1CCCCC1	13	3	29	-1	3	102*
O=C(N/N=C/c1ccc(O)cc1)c1cccc(C(F)(F)F)c1	-18	10	43	7	-9	-10
COc1ccc(/C(N)=N/OC(=O)Cc2cccs2)cc1	-17	11*	-9	-3	0	-5
CC(C)=C[C@H]1C[C@H](C)[C@H]2CC[C@H](C)c3c(O[C@@H]4OC[C@@H](O)[C@H](O)C4O)c(O)c(C)c1c32 (some centres undefined)	nt	29*	nt	1	2	nt
Oc1ccc2ccccc2c1/C=C/c1ccc2c(Br)cc(Br)c(O)c2n1	nt	15*	nt	nt	nt	nt
CC(=O)Nc1ccc(S(=O)(=O)NCC(=O)OCC(=O)N2CC(C)OC(C)C2)cc1 (centres undefined)	nt	0	nt	8	-6	-15
NS(=O)(=O)c1ccc(Nc2nc3ccccc3nc2NS(=O)(=O)c2cccc([N+](=O)[O-])c2)cc1	1	32*	17	8	-12	6
O=C(CCc1ccc(S(=O)(=O)NCc2ccccc2)cc1)N1CCN(Cc2ccc3c(c2)OCO3)CC1	59*	0	7	11	nt	nt
O=C(NC(=S)NCCc1ccccn1)c1ccco1	-11	244*	-8	12	-2	-11
C=C(C)COc1ccc(-c2ncncc2Oc2ccc(OC)cc2)c(O)c1	nt	21*	34	-5	3	16
CC1(C)CC(c2nc(-c3ccccc3)cs2)CCS1 (centres undefined)	7	10*	46	0	6	12
COC(=O)c1c(NC(=O)CCCC(=O)O)sc(C)c1C	-8	-2	6	2	-4	nt
COc1ccc(NS(=O)(=O)c2cc(NC(=O)CCc3ccccc3)ccc2N2CCOCC2)cc1	nt	-6	nt	nt	nt	nt
C/C(Cl)=C\Cn1c(O)c(N=NC(N)=S)c2cc(Br)ccc21	77*	-2	-113	20	30	nt
SMILES	T cruzi repl	NR3A LBD binder	CHOP inh	PREPL inh	Beta cell apopt	CSC inhib
Cc1nc(CSc2ccc(Cl)cc2)cc(NCc2ccccc2)n1	-13	-20	91*	-31	-10	7
COC(=O)[C@H](CCSC)NC(=O)Cn1cnc2c(NCc3ccccc3)ncnc21	nt	0	nt	nt	nt	nt
O=[N+]([O-])c1ccc(Nc2nc(N/N=C\c3ccc4c(c3)OCO4)nc(N3CCCCC3)n2)cc1	50	13*	32	10	24	11
CCOC(=O)c1ccc(NCCc2ccc(OC)c(OC)c2)c(N)c1	4	4	nt	-14	-8	11
CC(C)CCn1c(O)c(N=NC(=O)c2ccco2)c2ccccc21	12	2	83*	6	18	12
COc1ccc(OCCC(=O)OCC(=O)NCc2ccc(F)cc2)cc1	0	0	5	5	-4	-3
CN(C(=O)c1cccc(NC(=O)Cc2ccc(NC(=O)C3CCN(S(=O)(=O)c4cccc([N+](=O)[O-])c4)CC3)cc2)c1)C1CCCC1	nt	9	nt	nt	nt	nt
O=C1/C(=C/Nc2ccc3c(c2)OCO3)CCc2ccccc21	6	-4	77*	23	29	57
COc1ccccc1-n1nnnc1SCC(=O)N(C)C1CCS(=O)(=O)C1 (centres undefined)	nt	0	nt	-3	-4	nt
CCCNC(=S)Nc1ccc(Br)cc1	-2	-3	-19	8	nt	9
CCOC(=O)C1CCN(C(=O)c2cc(S(=O)(=O)N(C)C)ccc2N2CCCC2)CC1	15	-1	nt	18	-1	nt
CC(C)(C)c1ccc(C(=O)Nc2cccc([N+](=O)[O-])c2)cc1	18	-10	51	7	2	55
O=C(Cc1ccc(Cl)cc1)Nc1ncc([N+](=O)[O-])s1	94*	-7	21	nt	nt	nt
CCOC(=O)c1ccccc1NC(=O)c1cccc(F)c1	5	0	74*	6	2	19
COCCn1c(SCC(=O)NC2CCCCC2)nnc1-c1ccncc1	-17	1	nt	8	-7	-15
CCOC(=O)Cc1ccc(NC(=O)c2ccccc2Br)cc1	2	-1	4	9	2	4
O=C(Nc1cccnc1)c1cc(Br)c(Br)s1	-5	-4	nt	7	-4	-5
Cc1nc(CS(=O)(=O)c2ccc(Cl)cc2)cc(Sc2ccc(Cl)cc2)n1	nt	2	-5	22	nt	1
Nc1c(NCCCN2CCOCC2)c2ccccc2oc1=O	-2	11*	-5	17	-5	-7
COc1ccccc1C(=O)NNC(=S)NC(=O)c1cc(OC)c(OC)c(OC)c1	60*	-2	55	2	40	-2
O=C1C(Cc2cccc([N+](=O)[O-])c2)SC(=Nc2ccccc2)N1c1ccccc1 (centres undefined)	0	-2	28	-8	nt	nt
O=C(O)/C=C\C(=O)Nc1ccc(N2CCN(c3ccc(Cl)c(Cl)c3)CC2)cc1	-43	-9	24	44*	6	85*
Cn1nccc1C(=O)NC1CCN(Cc2ccccc2)CC1	18	1	nt	4	-5	-19
CN(C)S(=O)(=O)c1ccc(NC(=O)CN2C(=O)NC(Cc3ccccc3)C2=O)cc1 (centres undefined)	nt	1	nt	21	-4	-9
COC(=O)CSc1ccc2nnc(-c3ccc(OC)c(OC)c3)n2n1	-11	-1	27	-1	nt	0
Cc1ccc(NC(=O)Nc2ccc3c(c2)N(C)C(=O)CS3)cc1C	10	5	73*	24	nt	-1
